Reference: ChEMBL document CHEMBL4513216, “Probing the Open Global Health Chemical Diversity Library for Multistage-Active Starting Points for Next-Generation Antimalarials” (ACS Infect Dis, 2020)

assay: Toxicity liver stage against HepG2, at 10uM; format: cell-based; set-up: test concentration 10 uM, cell line HepG2-A16-CD81EGFP; conditions: human, HepG2-A16-CD81EGFP cells; read-out: INHIBITION
Outline: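 Uninfected HepG2-A16-CD81EGFP cells, 3 × 10^3 per well, 1536-well, plated on prespotted compound at 10 μM final, parasite-free screening media added to match infected plates; puromycin 10 μM positive, DMSO 0.5% negative; run in parallel with 48 h PbLuc assay at 37 °C, 5% CO2; viability by CellTiter-Glo luminescence, normalized to controls.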

SMILES | cytotoxicity at 10 µM [%]
CN1CCN(c2ccc(NS(=O)(=O)c3ccc(Cl)s3)cc2C(=O)O)CC1 | -1.08
Cc1ccnc(NC(=O)C2(n3cnnn3)CCCCC2)c1 | -0.0864
CS(=O)(=O)N1CCN(C(=O)c2cc(-c3ccc(Br)s3)n[nH]2)CC1 | -7.62
Cc1cc(C)n(CCN2CCN(C(=O)c3ccc(Br)o3)CC2)n1 | -8.46
O=C(C1CCC1)N1CCC2(CC1)CNCCO2 | -4.29
CN(C)C(=O)N1CCc2ccc(=O)[nH]c2CC1 | 5.39
CC(C)NC(=O)[C@H]1C[C@H]2NCCO[C@@H]2C1 | -134
CN(C)CC(=O)N1CCC2(CC1)COCCN(c1ncccn1)C2 | 5.38
O=C(CC1CC1)N1Cc2nccn2CC(Cn2ncccc2=O)C1 (stereo not given) | 7.04
Cn1cc(CN2CCC3(CC2)CN(C(=O)c2cnccn2)CCO3)cn1 | -5.49
CCOCc1ncn2c1CN(S(=O)(=O)c1cccs1)CCC2 | 9.52
COCCO[C@@H]1CCN(C(=O)c2occc2C)[C@H]1Cc1cnn(C)c1 | 5.1
Oc1nc(N2CCCC2)nc2nccc(-c3ccccn3)c12 | 1.36
Cn1cc(I)c(C(=O)NC2CCCC2)n1 | 5.53
O=C(NCC1CC1)c1nc(COc2ccc3c(c2)OCO3)no1 | 8.89
COc1ncnc2c1CCN(c1cc(C(F)(F)F)ncn1)CC2 | -1.42
O=C(C1=CCCC1)N1CCO[C@H]2[C@@H](OCC3CC3)CC[C@@H]21 | -5.66
COCCN1CCN(C(=O)c2ccncc2F)Cc2cccnc21 | 10
COC(=O)Cn1c(=O)cc(C(F)F)c2c(C)nn(CC(F)F)c21 | 6.2
CC(=O)Nc1ncc(S(=O)(=O)Nc2cccc(F)c2)s1 | 2.93
Cc1nn(C)c2c(N3CCN(C(=O)NC4CCCCC4)CC3)ncnc12 | 9.09
CN1CCCC1c1nnc2n1CCN(S(=O)(=O)c1ccccc1Cl)CC2 (stereo not given) | 4.94

SMILES | cytotoxicity at 10 µM [%]
O=C(O)c1ccccc1-c1ccc(CN2CCC(CO)C2)cc1 (stereo not given) | -14.6
Cn1c(C(=O)NC(Cc2ccsc2)c2cccnc2)cc(=O)n(C)c1=O (stereo not given) | 2.61
c1cc(C2CCCN2CC2CCCCC2)n[nH]1 (stereo not given) | -1.83
CNc1nc(C2CCCN(C(=O)C(C)(C)OC)C2)nc2c1CN(C)CC2 (stereo not given) | -8.24
O=S(=O)(c1cn[nH]c1)N1CCCC1c1cc[nH]n1 (stereo not given) | -23
Fc1ccc(-c2nccnc2C2CCCNC2)cc1 (stereo not given) | -23.8
CC(NC(=O)NC1CCN(Cc2ccccc2)CC1)c1nncn1C (stereo not given) | -12.5
CCCN(CC(=O)OC)C(=O)c1sc(C)nc1C | -2.42
CC(C)(C)c1ncc(C(=O)NCc2cccc(C(=O)N3CCCC3)c2)s1 | -4.57
COc1ccc(Cl)cc1CS(=O)(=O)CC(=O)NC(C)CCC(C)C (stereo not given) | 11
COc1ccc(Cl)cc1CS(=O)(=O)Cc1cc(C)on1 | 6.06
CN(Cc1ccc(Cl)s1)C(=O)NCCN1CCCCCC1=O | -0.509
O=C(OCc1ccccc1)C1CCCN1Cc1nc(C2CC2)no1 (stereo not given) | -5.43
Cc1nc(CN[C@H]2CCCN(C(=O)OC(C)(C)C)C2)cs1 | 0.577
CCN(CC)CCn1cc(NC2CCN(C(C)(C)C)CC2)cn1 | -6.53
Fc1ccc(CNCCn2cccn2)c(F)c1 | 8.59
Cc1nn(C)c(C)c1CCC(=O)N(C)Cc1ccc(C#N)cc1 | -2.45
CN(C)S(=O)(=O)c1ccc2c(c1)N(Cc1ccccn1)CCC2 | 0.645
Cc1cc(C(=O)NC2CCN(C(=O)Nc3cccnc3)CC2)c(C)o1 | 6.62
CN(c1ncnc2c1cnn2C)C1CCCN(c2cccnn2)C1 (stereo not given) | 3.93
CCc1nc(C2CCCN2C(=O)c2ccc(=O)n(CC)n2)no1 (stereo not given) | 2.72
COc1ccc(S(=O)(=O)N2CCn3nc(C)nc3C2)cc1C | 9.68

SMILES | cytotoxicity at 10 µM [%]
O=C(NCCCn1cncn1)c1ccc(-c2ccccc2)[nH]c1=O | -4.86
CSC1(CNC(=O)NC(C)Cc2cccc(F)c2)CCOCC1 (stereo not given) | -15.6
CCN(CCNC(=O)C1CCCN(C(C)=O)C1)c1ccccc1C (stereo not given) | 4.87
CN(C)C(=O)CN(C)C(=O)c1csc(Br)c1 | 12.3
COc1cccc(COCC(O)CN(C)c2ccc(C)cc2C)c1 (stereo not given) | 9.66
COc1cccc(S(=O)(=O)Cc2noc(CC(C)C)n2)c1 | 12
Cc1cc(C)c(CNC(=O)N(C)Cc2nnc3n2CCC3)c(=O)[nH]1 | -10.5
Cc1csc(CNC(=O)N(C)Cc2nnc3n2CCC3)n1 | -4.75
Cc1noc(C)c1CNS(=O)(=O)N(C)Cc1ccccc1Br | 17.8
COc1ccc(C2(CNC(C)c3nnc(C)o3)CCCCC2)cc1 (stereo not given) | 4.21
NC(=O)CSCC(=O)N1CCc2cc(Cl)cc(Cl)c2C1 | 27.9
O=C(C1CC1)N1CCCC1C1CCN(Cc2ccccc2)CC1 (stereo not given) | -9.37
CN(C)C(=O)CNC(=O)c1ccc(Cl)cc1F | -7.04
CCOc1nnc(CN(C)CC2CCCN2c2cccnn2)s1 (stereo not given) | -10.7
CCCc1n[nH]c(C2CN(CCn3cccn3)CCO2)n1 (stereo not given) | -11.3
Cc1nc(C)n(C2CCCN(C(=O)c3ccc(F)cc3F)C2)n1 (stereo not given) | -2.9
Cc1ccc(CNC(=O)C2=NOC3(CCCNC3)C2)cc1 (stereo not given) | 1.33
CC1(C)CNC(=O)c2nc(CCN3CCOCC3)[nH]c2C1 | -10.7
O=S1(=O)COCCN1Cc1ccc(Cl)c(Cl)c1 | 8.44
COCc1noc(-c2ccc(N(C)Cc3cn(C)nc3C)nc2)n1 | -9.75
CCCN(Cc1nc(-c2ccoc2)oc1C)CC1CCCO1 (stereo not given) | 2.4
CCc1cc(NCCCN(C)C2CCCC2)ncn1 | 1.75

SMILES | cytotoxicity at 10 µM [%]
O=C1OCCN1Cc1cccc(F)c1C(F)(F)F | 2.61
O=C(CNC(Cn1cccn1)c1ccccc1)Nc1cnccn1 (stereo not given) | 7.34
Cn1ccnc1SCCNC(=O)c1c[nH]nc1C1CCCCC1 | -4.68
Cc1nc(C)n(CCNC2CCN(c3ncnc4c(C)csc34)CC2)n1 | 4.35
CSCCC(=O)N1CCCC(c2nccn2Cc2ccncc2)C1 (stereo not given) | 9.33
C[C@@H]1CN(c2cc(N3CCC(O)CC3)ncn2)C[C@@]1(O)C1CC1 | -1.79
CN(C)S(=O)(=O)N1CC[C@]2(O)CCN(Cc3cc(F)cc(F)c3)C[C@@H]2C1 | -0.757
Cc1cc(F)ccc1-c1cc(NCCO)nc2[nH]ccc12 | 21.7
O=C(CCO)N[C@H]1CN(CC2CCC2)C[C@@H]1c1ccccc1 | -0.447
Cc1cc(NCCc2nnc(N)s2)nc(-c2ccccc2)n1 | 6.9
CCCn1c(C)c(CC(=O)NCC(N)=O)c2c1CC(C)(C)CC2=O | 2.03
Cc1cccc(C(C(=O)NC(C)(C)CN2CCCC2)N(C)C)c1 (stereo not given) | -3.73
Cc1ccc(OCCN(C)C(=O)CCCN2CCCC2=O)c(C)c1 | -8.38
CNc1cc(C)nc(N2C[C@H](C3CC3)[C@@H](N)C2)n1 | -4.7
Cc1cc(C(=O)N2CCCC2)ccc1NS(C)(=O)=O | 0.535
CCN1CC(C(=O)N2CC(Oc3ccccc3F)C2)CC1=O (stereo not given) | -2.49
O=C(NCCc1cccnc1)Nc1cc(C(F)(F)F)c[nH]c1=O | -12.2
Cc1cnn(CC2CN(Cc3nnc(-c4ccccc4)o3)CCO2)c1 (stereo not given) | -6.61
O=C(CCOc1ccccc1)N1CCCC(n2cncn2)C1 (stereo not given) | -2.95
O=C(c1ccc(OCC2CC2)nc1)N1CCCC(n2cccn2)C1 (stereo not given) | -12.4
c1ncc2c(n1)CN(Cc1nc(-c3ccc4c(c3)OCO4)no1)CC2 | -10.4
Cc1cc(C)n(-c2ccc(CNCc3cccc(C#N)c3)cn2)n1 | -10.2

SMILES | cytotoxicity at 10 µM [%]
COC(=O)c1cc(C(=O)N2CCC(OC)CC2)n(-c2ccccc2)n1 | -15.1
CCc1nc(CC(=O)N2CCn3c(nnc3C(F)(F)F)C2)cs1 | -9.29
Cc1cc(NC(=O)NCC2CCOC2)no1 (stereo not given) | 4.43
O=C(NCc1cccc2cccnc12)N1CCC(n2cncn2)CC1 | 0.722
O=C(c1cnc(-c2ccco2)s1)N1CCCC1Cn1cccn1 (stereo not given) | -1.08
COc1cccc(C(=O)N2CCCC(c3cc(C)[nH]n3)C2)c1OC (stereo not given) | -7.4
CN1CC(=O)N(c2cccnc2)CC12CCN(C(=O)c1cccnc1)C2 (stereo not given) | 2.25
c1csc(CN2CC(c3nc(-c4cnccn4)no3)C2)c1 | -8.28
CN1CCN(C[C@@H]2OC[C@H]3CN(Cc4ccsc4)CC[C@H]32)CC1 | -11
CCOC(=O)[C@]12CCCN(Cc3nccs3)C[C@H]1CN(CC(C)C)C2 | -2.85
CN1CC(=O)N(c2ccsc2)CC12CCN(Cc1cnn(C)c1)C2 (stereo not given) | 0.0218
Cc1ccc(CN2CCC3(CCC3NS(=O)(=O)c3ccccc3)CC2)o1 (stereo not given) | -2.97
CN1CCN(c2ccc3ccc(C(=O)N4CCCCO4)cn23)CC1 | -7.3
COCC(=O)N1CCOCC2(CCN(Cc3cccs3)C2)C1 (stereo not given) | -6.16
CC(C)OCCCN(Cc1ccncc1)Cc1cccc(F)c1F | -15.3
Cc1cc(CN2C[C@@H]3CCCO[C@@H]3[C@H](NS(C)(=O)=O)C2)no1 | 11.5
Cc1nc(CN2CCO[C@H]3[C@@H](Oc4ccccn4)CC[C@@H]32)cs1 | 2.4
CCS(=O)(=O)N1C[C@@H]2CN(Cc3cnn(C)c3)CCO[C@@H]2C1 | -0.646
Cc1nc(CN2C[C@@H]3CN(C(=O)c4cnccn4)C[C@@H]3C2)cs1 | -8.97
Cc1ccc(C(=O)N2C[C@H]3CC[C@@H](C2)N(Cc2ccccc2)C3)cn1 | -140
O=C(Nc1ccccc1)N1C[C@@H]2C[C@H](C(=O)N3CCCC3)[C@H](C1)O2 | -3.29
COc1ccc(-n2cc3[nH]c(=O)n(C(C)C)n3c2=O)cc1 | 2.03
